Measured values as given in ChEMBL document CHEMBL1128301, “Cephalosporin derivatives of doxorubicin as prodrugs for activation by monoclonal antibody-beta-lactamase conjugates” (J Med Chem, 1995).

Tests used:
[1] = substrate: COc1cccc2c1C(=O)c1c(O)c3c(c(O)c1C2=O)C[C@@](O)(C(=O)CO)C[C@@H]3OC1CC(NC(=O)OCC2=C(C(=O)O)N3C(=O)[C@@H](NC(=O)CCCC(=O)O)[C@H]3SC2)C(O)C(C)O1; experiment: The kinetic constant(Km) value as spectrophotometrically by using Escherichia coli TEM-1 beta-lactamase (ECbL) enzyme as catalyst
How it was run: (§1)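 Spectrophotometric hydrolysis at 23 °C in PBS with 12.5 μg/mL BSA. EClbL was used at 0.1 μg/mL; BCbL and ECbL at 1.0 μg/mL. […] Initial velocities were linear over 1 min.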

[2] = substrate: COc1cccc2c1C(=O)c1c(O)c3c(c(O)c1C2=O)C[C@@](O)(C(=O)CO)C[C@@H]3OC1CC(NC(=O)OCC2=C(C(=O)O)N3C(=O)[C@@H](NC(=O)CCCC(=O)O)[C@H]3SC2)C(O)C(C)O1; experiment: The kinetic constant(Km) value as spectrophotometrically by using Enterobacter cloacae P99 beta-lactamase (ECIbL) enzyme as catalyst
How it was run: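 Initial-velocity kinetics at 23 °C in PBS with 12.5 μg/mL bovine serum albumin. […] Hydrolysis followed by absorbance change at 230 nm or 260 nm, linear over 1 min. Km from direct linear plots, mean of at least three independent experiments.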

[3] = substrate: COc1cccc2c1C(=O)c1c(O)c3c(c(O)c1C2=O)C[C@@](O)(C(=O)CO)C[C@@H]3OC1CC(NC(=O)OCC2=C(C(=O)O)N3C(=O)[C@@H](NC(=O)CCCC(=O)O)[C@H]3SC2)C(O)C(C)O1; experiment: The kinetic constant(Km) value as spectrophotometrically by using Bacillus cereus beta-lactamase (BCbL) enzyme as catalyst; how it was run: as §1

B1: Beta-lactamase TEM (Escherichia coli), P62593 (protein)
chain: MSIQHFRVALIPFFAAFCLPVFAHPETLVKVKDAEDQLGARVGYIELDLNSGKILESFRPEERFPMMSTFKVLLCGAVLSRVDAGQEQLGRRIHYSQNDLVEYSPVTEKHLTDGMTVRELCSAAITMSDNTAANLLLTTIGGPKELTAFLHNMGDHVTRLDRWEPELNEAIPNDERDTTMPAAMATTLRKLLTGELLTLASRQQLIDWMEADKVAGPLLRSALPAGWFIADKSGAGERGSRGIIAALGPDGKPSRIVVIYTTGSQATMDERNRQIAEIGASLIKHW
Km [1]: 73 µM

B2: Beta-lactamase (Enterobacter cloacae), P05364 (protein)
chain: MMRKSLCCALLLGISCSALATPVSEKQLAEVVANTITPLMKAQSVPGMAVAVIYQGKPHYYTFGKADIAANKPVTPQTLFELGSISKTFTGVLGGDAIARGEISLDDAVTRYWPQLTGKQWQGIRMLDLATYTAGGLPLQVPDEVTDNASLLRFYQNWQPQWKPGTTRLYANASIGLFGALAVKPSGMPYEQAMTTRVLKPLKLDHTWINVPKAEEAHYAWGYRDGKAVRVSPGMLDAQAYGVKTNVQDMANWVMANMAPENVADASLKQGIALAQSRYWRIGSMYQGLGWEMLNWPVEANTVVEGSDSKVALAPLPVAEVNPPAPPVKASWVHKTGSTGGFGSYVAFIPEKQIGIVMLANTSYPNPARVEAAYHILEALQ
Km [2]: 83 µM

B3: Metallo-beta-lactamase type 2 (Bacillus cereus), P14488 (protein)
chain: MKNTLLKLGVCVSLLGITPFVSTISSVQAERTVEHKVIKNETGTISISQLNKNVWVHTELGYFSGEAVPSNGLVLNTSKGLVLVDSSWDDKLTKELIEMVEKKFKKRVTDVIITHAHADRIGGMKTLKERGIKAHSTALTAELAKKNGYEEPLGDLQSVTNLKFGNMKVETFYPGKGHTEDNIVVWLPQYQILAGGCLVKSASSKDLGNVADAYVNEWSTSIENVLKRYGNINLVVPGHGEVGDRGLLLHTLDLLK
Km [3]: 56 µM
